Measured values published in PMC4430358 (Bioorganic & medicinal chemistry letters, 2015).
Entries after “also recorded” stand apart in the source; their conditions may differ. Blank lines part the entries; values can stand above or below the molecule they belong to.

Experiments:
[1] = system: GROα-mediated intracellular calcium release in isolated human PMNs; assay: Inhibition of GROα-mediated intracellular calcium release in isolated human PMNs; assay type: cell-based; details: for fold drop in activity relative to compound 5: PMN calcium release assay; for activity in the PMN assay: compared to compound 5
healthy subjects = details: clinical evaluation; cited from earlier work
CXCR2 = target: T1, CXCR2 (Homo sapiens, UniProt P25025); assay: PathHunter β-arrestin assay; assay type: cell-based
T1 sequence (P25025 1-360): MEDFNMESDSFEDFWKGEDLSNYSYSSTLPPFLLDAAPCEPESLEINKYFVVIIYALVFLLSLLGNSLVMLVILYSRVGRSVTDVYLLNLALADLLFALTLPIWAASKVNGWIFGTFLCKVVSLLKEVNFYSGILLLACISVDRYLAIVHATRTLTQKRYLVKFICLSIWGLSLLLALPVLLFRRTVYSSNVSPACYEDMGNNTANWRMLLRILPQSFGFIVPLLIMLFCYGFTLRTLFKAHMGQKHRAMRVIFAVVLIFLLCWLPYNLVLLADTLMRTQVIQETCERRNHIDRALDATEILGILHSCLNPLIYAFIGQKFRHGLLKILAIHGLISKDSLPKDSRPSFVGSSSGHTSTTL

Sprague-Dawley rats = assay: Ozone rat model of pulmonary inflammation; assay type: in vivo; details: 1 mg/kg IV at t = 0, 5 and 9 h; 1 ppm ozone 4 h; BALF at 24 h
In short: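 Sprague-Dawley rats, n = 4 per cohort, given IV vehicle (negative and positive groups) or test compound at 1 mg/kg at t = 0. They were then exposed to air (negative) or 1 ppm ozone for 4 h and redosed at 5 and 9 h. At 24 h rats were sacrificed and BALF collected. Cells were spun down, Wright-Giemsa stained and counted. BALF protein was measured by Bradford assay.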

Rat pharmacokinetics = assay type: in vivo; details: 1 mg/kg oral gavage in neat Labrasol; for plasma levels after oral gavage: LLOQ approximately 20 nM
[2] = Solubility in aqueous systems; assay type: physicochemical
[3] = Metabolic stability in rat liver microsomes; assay type: in vitro ADME
In short: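 Test compound at 1 μM incubated with isolated rat liver microsomes for 60 min at 37 °C. Samples analysed by LC-MS at 0 and 60 min. Result expressed as percent parent remaining at 60 min.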

[4] = Metabolic stability in monkey liver microsomes; assay type: in vitro ADME; details: Microsome stability (% remaining @ 60 min) monkey, 37°C, LC-MS

SMILES: O=C(Nc1ccc(F)cc1)c1ccc(SCc2cccc(B(O)O)c2)nc1 [Compound 8]
- fold drop in activity relative to compound 5 [1]: 30 fold

SMILES: CC[C@@H](Nc1c(Nc2cccc(C(=O)N(C)C)c2O)c(=O)c1=O)c1ccc(C)o1 [navarixin]
- ozone inhalation-induced sputum PMN recruitment (healthy subjects): inhibited

- mode of action (CXCR2): full antagonist
- Rat PK AUC Oral (Rat pharmacokinetics): <LLOQ
- plasma levels after oral gavage (Rat pharmacokinetics): < 20 nM
- solubility in aqueous systems [2]: insolubility in aqueous systems
- remaining at 1 h, 1 μM [3]: > 90%
- remaining at 1 h, 1 μM [4]: > 90%
SMILES: O=C(Nc1ccc(F)cc1)c1ccc(SCc2cc(OC(F)(F)F)ccc2B(O)O)nc1 [Compound 6, 6-(2-boronic acid-5-trifluoromethoxy-benzylsulfanyl)-N-(4-fluoro-phenyl)-nicotinamide]
- PMN influx to the lungs (BALF) (Sprague-Dawley rats): significantly decreased PMN influx to the lungs to near undetectable levels; also recorded: potent inhibition of PMN recruitment; also recorded: potent inhibition of neutrophil influx
- macrophage influx (BALF) (Sprague-Dawley rats): significantly decreased

SMILES: O=C(Nc1ccc(F)cc1)c1ccc(SCCc2ccccc2B(O)O)nc1 [Compound 11]
- fold drop in activity relative to compound 5 [1]: 10 fold

SMILES: O=C(Nc1ccc(F)cc1)c1ccc(SCc2cc3c(cc2B(O)O)OCO3)nc1 [Compound 13]
- activity in the PMN assay [1]: complete lack of activity

SMILES: COc1ccc(B(O)O)c(CSc2ccc(C(=O)Nc3ccc(F)cc3)cn2)c1 [Compound 14]
- fold drop in activity relative to compound 5 [1]: 2 fold

- Rat PK AUC Oral (Rat pharmacokinetics): <LLOQ
- plasma levels after oral gavage (Rat pharmacokinetics): < 20 nM
- solubility in aqueous systems [2]: insolubility in aqueous systems
SMILES: O=C(Nc1ccc(F)cc1)c1ccc(SCc2ccccc2B(O)O)nc1 [Compound 5]

SMILES: O=C(Nc1ccc(F)cc1)c1ccc(SCCCCB(O)O)nc1 [Compound 10]
- fold drop in activity relative to compound 5 [1]: 18 fold

SMILES: COc1cc(CSc2ccc(C(=O)Nc3ccc(F)cc3)cn2)c(B(O)O)cc1OC [Compound 12]
- activity in the PMN assay [1]: complete lack of activity

SMILES: O=C(Nc1ccc(F)cc1)c1ccc(SCc2cc(F)ccc2B(O)O)nc1 [Compound 15]
- activity in the PMN assay [1]: equipotent
